ChEMBL document CHEMBL4152372, “Novel autophagy modulators: Design and synthesis of (+)-epogymnolactam analogues and structure-activity relationship” (Bioorg Med Chem, 2018)
The source made the active and inactive calls. The calls are words filed in the database; no cut-off is given here.

Legend:
[1] = system: NIH3T3; assay: Induction of autophagy in mouse NIH/3T3 cells assessed as increase in LC3-2 to LC3-1 ratio at 25 to 100 uM after 4 hrs by immunoblot analysis; type: functional, cell-based
Procedure, shortened: (§1)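 Mouse embryo NIH3T3 fibroblasts seeded at 3.3 × 10^5 cells/ml at 37°C, 5% CO2; after 24 h the medium was changed and compounds added in DMSO at 25, 50 or 100 μM final. Controls were DMSO vehicle and 5 μM rapamycin. After 4 h at 37°C, cells were lysed in RIPA buffer and run on SDS-PAGE. Blots were probed for LC3, p62 and actin, and band signal ratios were quantified. Mean ± SD of triplicate.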

[2] = system: NIH3T3; assay: Induction of autophagy in mouse NIH/3T3 cells assessed as increase in LC3-2 to actin ratio at 25 to 100 uM after 4 hrs by immunoblot analysis; type: functional, cell-based; procedure, shortened: as §1
[3] = system: NIH3T3; assay: Modulation of autophagy in mouse NIH/3T3 cells assessed as effect on LC3-2 to LC3-1 ratio at 25 to 100 uM after 4 hrs by immunoblot analysis; type: functional, cell-based; procedure, shortened: as §1
[4] = system: NIH3T3; assay: Modulation of autophagy in mouse NIH/3T3 cells assessed as effect on LC3-2 to actin ratio at 25 to 100 uM after 4 hrs by immunoblot analysis; type: functional, cell-based; procedure, shortened: as §1
[5] = system: NIH3T3; assay: Cytotoxicity against mouse NIH/3T3 cells assessed as reduction in cell viability at 25 to 100 uM after 4 hrs by CCK8 assay; type: cell-based; conditions: nih3t3, 4 h
Procedure, shortened: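 NIH3T3 cells counted by trypan blue exclusion, set to 0.53 × 10^4 cells/ml, and dosed at 25, 50 or 100 μM final (DMSO 0.1%). After 4 h at 37°C under CO2, CCK-8 reagent was added and incubation continued […]. Viable cells were read as OD450 against the DMSO control, mean ± SD of triplicate.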

[6] = system: NIH3T3; assay: Inhibition of autophagy in mouse NIH/3T3 cells assessed as decrease in LC3-2 to LC3-1 ratio after 4 hrs by immunoblot analysis; type: functional, cell-based
Procedure, shortened: (§2)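 NIH3T3 mouse embryo fibroblasts seeded at 3.3 × 10^5 cells/ml, cultured 24 h at 37°C/5% CO2, medium changed, then given compound in DMSO at final 25, 50, 100 μM for 4 h at 37°C. DMSO vehicle control; 5 μM rapamycin positive control. Cells lysed in RIPA, SDS-PAGE immunoblot for LC3, SQSTM1/p62, actin; band signals quantified as relative ratios. Mean ± SD of triplicates.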

[7] = system: NIH3T3; assay: Inhibition of autophagy in mouse NIH/3T3 cells assessed as decrease in LC3-2 to actin ratio after 4 hrs by immunoblot analysis; type: functional, cell-based; procedure, shortened: as §2
[8] = system: NIH3T3; assay: Induction of apoptosis in mouse NIH/3T3 cells assessed as cell shrinkage at 50 to 100 uM measured after 4 hrs; type: functional, cell-based
[9] = system: NIH3T3; assay: Induction of autophagy in mouse NIH/3T3 cells assessed as upregulation of p62 expression at 25 to 100 uM after 4 hrs by immunoblot analysis; type: functional, cell-based; procedure, shortened: as §2
[10] = system: NIH3T3; assay: Induction of autophagy in mouse NIH/3T3 cells assessed as increase in LC3-2 to LC3-1 ratio after 4 hrs by immunoblot analysis; type: functional, cell-based; procedure, shortened: as §1
[11] = system: NIH3T3; assay: Induction of autophagy in mouse NIH/3T3 cells assessed as increase in LC3-2 to actin ratio after 4 hrs by immunoblot analysis; type: functional, cell-based; procedure, shortened: as §1
[12] = system: NIH3T3; assay: Induction of apoptosis in mouse NIH/3T3 cells assessed as cell shrinkage at 100 uM measured after 4 hrs; type: functional, cell-based
[13] = system: NIH3T3; assay: Induction of autophagy in mouse NIH/3T3 cells assessed as upregulation of p62 expression after 4 hrs by immunoblot analysis; type: functional, cell-based; procedure, shortened: as §1
[14] = system: NIH3T3; assay: Modulation of autophagy in mouse NIH/3T3 cells assessed as effect on p62 expression at 25 to 100 uM after 4 hrs by immunoblot analysis; type: functional, cell-based; procedure, shortened: as §1
[15] = system: NIH3T3; assay: Induction of autophagy in mouse NIH/3T3 cells assessed as upregulation of p62 expression after 6 hrs by immunoblot analysis; type: functional, cell-based

Row | SMILES | Activity [1] | Activity [2] | Activity [5] | also measured
1 | CCCC[C@@H](O)[C@H]1O[C@H]1C(N)=O | inactive | inactive |  | 
2 | CCCCC(=O)[C@H]1O[C@H]1C(=O)N(C)C | inactive | inactive |  | 
3 | CCCCCCCCCCC(=O)[C@H]1O[C@H]1C(N)=O |  |  | Toxic | Activity [3]: inactive; Activity [4]: inactive
4 | CCCCCCCCC(=O)[C@H]1O[C@H]1C(N)=O |  |  | Toxic | inhibition [6]: Dose-dependent effect; inhibition [7]: Dose-dependent effect; Activity [8]: Active; Activity [9]: Active
5 | CCCCCCC(=O)[C@H]1O[C@H]1C(N)=O |  |  | Toxic | Activity [10]: Dose-dependent effect; Activity [11]: Dose-dependent effect; Activity [12]: Active; Activity [13]: Dose-dependent effect
6 | CCCC[C@]1(OC)NC(=O)[C@@H]2O[C@@H]21 | inactive | inactive |  | 
7 | CCCCC1(O)NC(=O)[C@H]2O[C@H]21 (stereo partly drawn) | inactive | inactive |  | 
8 | C/C=C/C/C=C/CCC(=O)[C@H]1O[C@H]1C(N)=O [CERULENIN] |  |  | Toxic | inhibition [6]: Dose-dependent effect; inhibition [7]: Dose-dependent effect; Activity [9]: Active
9 | CCCCC(=O)CCC(N)=O | inactive | inactive |  | 
10 | CCCC[C@@]1(O)NC(=O)[C@@H]2O[C@@H]21 | Active | Active | Toxic | Activity [8]: inactive; Activity [14]: inactive; Activity [15]: Active
